Measurements from ChEMBL document CHEMBL4270642, “Boronic ester-linked macrocyclic lipopeptides as serine protease inhibitors targeting Escherichia coli type I signal peptidase” (Eur J Med Chem, 2018).
≈ marks a conversion by molar mass, not a printed value. Square brackets hold non-standard residues; d marks the D form. Peptide text beside a SMILES is read from it. * marks the point of attachment. Benzoyl(4-(4-hexylphenyl)) = CCCCCCc1ccc(-c2ccc(C(=O)*)cc2)cc1; X1 = C[C@H](N*)B1OC2C[C@@H]3C[C@@H](C3(C)C)[C@]2(C)O1; Orn = NCCC[C@H](N)C(=O)O

Key:
[1] = molecular target: Signal peptidase I (Escherichia coli K-12) (UniProt P00803); assay: Inhibition of Escherichia coli type 1 signal peptidase lepB assessed as residual activity at 10 uM preincubated for 10 mins followed by Dabcyl-VGGTATAYGAFSRPGLE-(EDANS)-OH substrate addition measured after 2 hrs by FRET based assay (reference value: 100%)
Chain of Signal peptidase I (Escherichia coli K-12) (P00803 whole entry): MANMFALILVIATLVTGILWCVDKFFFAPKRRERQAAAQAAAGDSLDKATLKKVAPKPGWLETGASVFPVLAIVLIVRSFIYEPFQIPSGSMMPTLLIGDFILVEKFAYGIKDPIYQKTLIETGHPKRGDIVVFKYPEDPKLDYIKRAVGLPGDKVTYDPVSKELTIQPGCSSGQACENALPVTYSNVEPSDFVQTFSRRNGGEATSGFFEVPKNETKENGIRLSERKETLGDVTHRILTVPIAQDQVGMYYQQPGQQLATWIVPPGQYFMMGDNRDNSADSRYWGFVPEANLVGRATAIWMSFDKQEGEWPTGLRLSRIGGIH
Procedure, shortened: (§1)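 EcLepB (about 50 nM estimated) preincubated 10 min with compound. Reaction started with Dabcyl/EDANS FRET peptide at 8 µM final (Km 20 µM). Fluorescence followed continuously at 535 nm, 22 °C, for 2 h. Cleavage rates plotted against inhibitor concentration; IC50 from non-linear regression of sigmoidal dose-response curves.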

Klebsiella pneumoniae = assay: Antibacterial activity against Klebsiella pneumoniae ATCC 13883 after 16 to 20 hrs by broth microdilution method; type: functional
Procedure, shortened: (§2)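 Broth microdilution in cation-adjusted Mueller-Hinton II per EUCAST/CLSI; two-fold compound series 64 down to 0.25 µg/mL final. Inoculum from fresh colonies (non-selective agar, 18-24 h, 35 ± 2 °C), adjusted to 0.5 McFarland, diluted to about 5 × 10^5 CFU/mL final. Static incubation 16-20 h at 35 ± 2 °C; MIC read visually as complete growth inhibition against medium-only wells.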

[2] = molecular target: Signal peptidase I (Escherichia coli K-12) (UniProt P00803); assay: Inhibition of Escherichia coli type 1 signal peptidase lepB assessed as residual activity at 0.625 uM preincubated for 10 mins followed by Dabcyl-VGGTATAYGAFSRPGLE-(EDANS)-OH substrate addition measured after 2 hrs by FRET based assay (reference value: 100%); procedure, shortened: as §1
Pseudomonas aeruginosa [3] = assay: Antibacterial activity against Pseudomonas aeruginosa PAO1 after 16 to 20 hrs by broth microdilution method; type: functional; procedure, shortened: as §2
Escherichia coli [4] = assay: Antibacterial activity against Escherichia coli D22 CGSG 5163 harboring Ips mutant after 16 to 20 hrs by broth microdilution method; type: functional
Procedure, shortened: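 Broth microdilution in cation-adjusted Mueller-Hinton II broth, following EUCAST and CLSI guidelines. Two-fold series at final concentrations 64 down to 0.25 µg/mL, with medium-only and growth controls. Inoculum from fresh colonies (18-24 h, 35 °C ± 2 °C) adjusted to 0.5 McFarland, final ≈5 × 10^5 CFU/mL. Plates incubated unshaken 16-20 h at 35 °C ± 2 °C. MIC read visually as complete inhibition of growth.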

[5] = molecular target: Signal peptidase I (Escherichia coli K-12) (UniProt P00803); assay: Inhibition of Escherichia coli type 1 signal peptidase lepB assessed as residual activity at 1.25 uM preincubated for 10 mins followed by Dabcyl-VGGTATAYGAFSRPGLE-(EDANS)-OH substrate addition measured after 2 hrs by FRET based assay (reference value: 100%); procedure, shortened: as §1
[6] = molecular target: Signal peptidase I (Escherichia coli K-12) (UniProt P00803); assay: Inhibition of Escherichia coli type 1 signal peptidase lepB assessed as residual activity at 0.0195 uM preincubated for 10 mins followed by Dabcyl-VGGTATAYGAFSRPGLE-(EDANS)-OH substrate addition measured after 2 hrs by FRET based assay (reference value: 100%); procedure, shortened: as §1
[7] = molecular target: Signal peptidase I (Escherichia coli K-12) (UniProt P00803); assay: Inhibition of Escherichia coli type 1 signal peptidase lepB assessed as residual activity at 0.0391 uM preincubated for 10 mins followed by Dabcyl-VGGTATAYGAFSRPGLE-(EDANS)-OH substrate addition measured after 2 hrs by FRET based assay (reference value: 100%); procedure, shortened: as §1
Acinetobacter baumannii = assay: Antibacterial activity against Acinetobacter baumannii ATCC 19606 after 16 to 20 hrs by broth microdilution method; type: functional; settings: ATCC 19606 = CIP 70.34 = JCM 6841; procedure, shortened: as §2
HepG2 = assay: Cytotoxicity against human HepG2 cells after 72 hrs by FMSA; type: cell-based; settings: HepG2, 72 h
Procedure, shortened: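 HepG2 (ATCC) grown in EMEM with 10% FBS, pen/strep, 2 mM L-glutamine, used up to 20 passages. Seeded at 1000 cells/well, cultured overnight, then dosed acoustically from DMSO stocks. Eight two-fold dilutions in duplicate from top 64 or 32 µM; 72 h at 37 °C, 5% CO2. Fluorescein diacetate hydrolysis read at ex 485/em 530 nm; IC50 by non-linear regression.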

[8] = molecular target: Signal peptidase I (Escherichia coli K-12) (UniProt P00803); assay: Inhibition of Escherichia coli type 1 signal peptidase lepB assessed as residual activity at 0.3125 uM preincubated for 10 mins followed by Dabcyl-VGGTATAYGAFSRPGLE-(EDANS)-OH substrate addition measured after 2 hrs by FRET based assay (reference value: 100%); procedure, shortened: as §1
[9] = molecular target: Signal peptidase I (Escherichia coli K-12) (UniProt P00803); assay: Inhibition of Escherichia coli type 1 signal peptidase lepB assessed as residual activity at 0.0049 uM preincubated for 10 mins followed by Dabcyl-VGGTATAYGAFSRPGLE-(EDANS)-OH substrate addition measured after 2 hrs by FRET based assay (reference value: 100%); procedure, shortened: as §1
Escherichia coli [10] = assay: Antibacterial activity against Escherichia coli ATCC 25922 after 16 to 20 hrs by broth microdilution method; type: functional; procedure, shortened: as §2
Pseudomonas aeruginosa [11] = assay: Antibacterial activity against efflux defective Pseudomonas aeruginosa PAO750 after 16 to 20 hrs by broth microdilution method; type: functional; procedure, shortened: as §2
Signal peptidase I = Signal peptidase I (Escherichia coli K-12, UniProt P00803); assay: Inhibition of Escherichia coli type 1 signal peptidase lepB preincubated for 10 mins followed by Dabcyl-VGGTATAYGAFSRPGLE-(EDANS)-OH substrate addition measured after 2 hrs by FRET based assay; procedure, shortened: as §1
Chain of Signal peptidase I (P00803 whole entry): as above

[12] = molecular target: Signal peptidase I (Escherichia coli K-12) (UniProt P00803); assay: Inhibition of Escherichia coli type 1 signal peptidase lepB assessed as residual activity at 5 uM preincubated for 10 mins followed by Dabcyl-VGGTATAYGAFSRPGLE-(EDANS)-OH substrate addition measured after 2 hrs by FRET based assay (reference value: 100%); procedure, shortened: as §1
[13] = molecular target: Signal peptidase I (Escherichia coli K-12) (UniProt P00803); assay: Inhibition of Escherichia coli type 1 signal peptidase lepB assessed as residual activity at 0.0006 uM preincubated for 10 mins followed by Dabcyl-VGGTATAYGAFSRPGLE-(EDANS)-OH substrate addition measured after 2 hrs by FRET based assay (reference value: 100%); procedure, shortened: as §1
[14] = molecular target: Signal peptidase I (Escherichia coli K-12) (UniProt P00803); assay: Inhibition of Escherichia coli type 1 signal peptidase lepB assessed as residual activity at 0.1563 uM preincubated for 10 mins followed by Dabcyl-VGGTATAYGAFSRPGLE-(EDANS)-OH substrate addition measured after 2 hrs by FRET based assay (reference value: 100%); procedure, shortened: as §1
Staphylococcus aureus = assay: Antibacterial activity against Staphylococcus aureus ATCC 29213 after 16 to 20 hrs by broth microdilution method; type: functional; procedure, shortened: as §2
[15] = molecular target: Signal peptidase I (Escherichia coli K-12) (UniProt P00803); assay: Inhibition of Escherichia coli type 1 signal peptidase lepB assessed as residual activity at 0.0012 uM preincubated for 10 mins followed by Dabcyl-VGGTATAYGAFSRPGLE-(EDANS)-OH substrate addition measured after 2 hrs by FRET based assay (reference value: 100%); procedure, shortened: as §1
Escherichia coli [16] = assay: Antibacterial activity against tolC deficient Escherichia coli CH3130 after 16 to 20 hrs by broth microdilution method; type: functional; procedure, shortened: as §2
[17] = Hemolytic activity in human RBC at 100 uM after 45 mins by spectrophotometric method relative to control; type: ADME, cell-based, Erythrocyte; settings: red blood cells (erythrocytes), read-out: Activity
Procedure, shortened: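 Heparinized human blood; red cells washed three times in Tyrode buffer pH 7.4. Compound at 100 µM final with 1% DMSO and 50% RBC, shaken (250 rpm) 45 min at 37 °C. Cells pelleted (1000 × g, 10 min); supernatant haemoglobin at 540 nm. Percent lysis relative to buffer-only and 2% Triton X-100 controls.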

[18] = molecular target: Signal peptidase I (Escherichia coli K-12) (UniProt P00803); assay: Inhibition of Escherichia coli type 1 signal peptidase lepB assessed as residual activity at 0.0024 uM preincubated for 10 mins followed by Dabcyl-VGGTATAYGAFSRPGLE-(EDANS)-OH substrate addition measured after 2 hrs by FRET based assay (reference value: 100%); procedure, shortened: as §1
[19] = molecular target: Signal peptidase I (Escherichia coli K-12) (UniProt P00803); assay: Inhibition of Escherichia coli type 1 signal peptidase lepB assessed as residual activity at 2.5 uM preincubated for 10 mins followed by Dabcyl-VGGTATAYGAFSRPGLE-(EDANS)-OH substrate addition measured after 2 hrs by FRET based assay (reference value: 100%); procedure, shortened: as §1
[20] = molecular target: Signal peptidase I (Escherichia coli K-12) (UniProt P00803); assay: Inhibition of Escherichia coli type 1 signal peptidase lepB assessed as residual activity at 0.0781 uM preincubated for 10 mins followed by Dabcyl-VGGTATAYGAFSRPGLE-(EDANS)-OH substrate addition measured after 2 hrs by FRET based assay (reference value: 100%); procedure, shortened: as §1
[21] = molecular target: Signal peptidase I (Escherichia coli K-12) (UniProt P00803); assay: Inhibition of Escherichia coli type 1 signal peptidase lepB assessed as residual activity at 0.0098 uM preincubated for 10 mins followed by Dabcyl-VGGTATAYGAFSRPGLE-(EDANS)-OH substrate addition measured after 2 hrs by FRET based assay (reference value: 100%); procedure, shortened: as §1

| SMILES | Activity [1] | MIC (Klebsiella pneumoniae) | Activity [2] | MIC (Pseudomonas aeruginosa [3]) | MIC (Escherichia coli [4]) | Activity [5] | Activity [6] | Activity [7] | MIC (Acinetobacter baumannii) | IC50 (HepG2) | Activity [8] | Activity [9] | MIC (Escherichia coli [10]) | MIC (Pseudomonas aeruginosa [11]) | IC50 (Signal peptidase I) | Activity [12] | Activity [13] | Activity [14] | MIC (Staphylococcus aureus) | Activity [15] | further results |
| --- | --- | --- | --- | --- | --- | --- | --- | --- | --- | --- | --- | --- | --- | --- | --- | --- | --- | --- | --- | --- | --- |
| CCCCCCc1ccc(-c2ccc(C(=O)N[C@@H](CCCN)C(=O)N[C@H](C(=O)N[C@@H](C)C(=O)N[C@H]3Cc4cn(nn4)CCCN4C[C@@H]5OB(O[C@@H]5C4)[C@H](C)NC3=O)[C@@H](C)O)cc2)cc1 | 5.6% | 32 µg/mL (≈ 36.2 µM) | 35.3% | > 64 µg/mL | 8 µg/mL (≈ 9.04 µM) | 32.8% | 68.6% | 47.9% | 16 µg/mL (≈ 18.1 µM) | 4000 nM | 43% | 80.9% | 32 µg/mL (≈ 36.2 µM) | 64 µg/mL (≈ 72.3 µM) | 105 nM | 14.9% | 89.5% | 47.3% | 32 µg/mL (≈ 36.2 µM) | 85.6% | MIC (Escherichia coli [16]): 8 µg/mL (≈ 9.04 µM); hemolysis at 0.75 h, 100 µM [17]: 17.4%; Activity [18]: 86.2%; Activity [19]: 28.1%; Activity [20]: 42.8%; Activity [21]: 76.7% |
| CCCCCCc1ccc(-c2ccc(C(=O)N[C@@H](CCCN)C(=O)N[C@H](C(=O)N[C@@H](C)C(=O)N[C@H]3Cc4cn(nn4)CCN4C[C@@H]5OB(O[C@@H]5C4)[C@H](C)NC3=O)[C@@H](C)O)cc2)cc1 | 17.8% | 64 µg/mL (≈ 73.5 µM) | 36.3% | > 64 µg/mL | 32 µg/mL (≈ 36.7 µM) | 32.9% | 71.3% | 63.8% | 32 µg/mL (≈ 36.7 µM) | 9500 nM | 38.8% | 77% | 64 µg/mL (≈ 73.5 µM) | > 64 µg/mL | 104 nM | 26.7% | 97.3% | 47.2% | 32 µg/mL (≈ 36.7 µM) | 80.6% | MIC (Escherichia coli [16]): 16 µg/mL (≈ 18.4 µM); hemolysis at 0.75 h, 100 µM [17]: 10.1%; Activity [18]: 79.9%; Activity [19]: 29.8%; Activity [20]: 61.4%; Activity [21]: 77.9% |
| CCCCCCc1ccc(-c2ccc(C(=O)N[C@@H](CCCN)C(=O)N[C@H](C(=O)N[C@@H](C)C(=O)N[C@@H](CC(N)=O)C(=O)N[C@@H](C)B3OC4C[C@@H]5C[C@@H](C5(C)C)[C@]4(C)O3)[C@@H](C)O)cc2)cc1 (stereo partly drawn) ({Benzoyl(4-(4-hexylphenyl))}-[Orn]TAN-X1) | 6.3% | 2 µg/mL (≈ 2.25 µM) | -9.9% | 64 µg/mL (≈ 72.1 µM) | 0.5 µg/mL (≈ 0.563 µM) | 8.5% | 42.9% | 24.9% | 4 µg/mL (≈ 4.5 µM) | 11700 nM | 3.5% | 87.3% | 8 µg/mL (≈ 9.01 µM) | 32 µg/mL (≈ 36 µM) | 17 nM | 1.8% | 114% | -1.3% | 0.025 µg/mL (≈ 0.0282 µM) | 98.6% | MIC (Escherichia coli [16]): 2 µg/mL (≈ 2.25 µM); hemolysis at 0.75 h, 100 µM [17]: 11.7%; Activity [18]: 91.9%; Activity [19]: -0.2%; Activity [20]: 20.5%; Activity [21]: 70.6% |
